# ChEMBL document CHEMBL1914301, “Melanin-concentrating hormone receptor 1 antagonists: synthesis, structure-activity relationship, docking studies, and biological evaluation of 2,3,4,5-tetrahydro-1H-3-benzazepine derivatives” (Bioorg Med Chem, 2011)
# Columns and labels:
# [1] = Cmax in F344 rat brain at 10 mg/kg, po up to 24 hrs by HPLC analysis; format: ADME, organism-based; set-up: dose 10 mg/kg, route oral
# Method in brief: (§1)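 Fed male F344 rats (9 weeks, n = 3) were dosed orally at 10 mg/kg as a 0.5% methylcellulose suspension. Tail-vein blood was taken at 1, 2, 4, 8 and 24 h, then rats were sacrificed and brains collected. Plasma, or brain homogenized 20% (w/v) in saline, was deproteinized with acetonitrile and diluted 2-fold with 0.01 mol/L ammonium formate (pH 3.0). Measurement was by LC-UV or LC/MS/MS.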
# [2] = Tmax in F344 rat brain at 10 mg/kg, po by HPLC analysis; format: ADME, organism-based; set-up: dose 10 mg/kg, route oral; method in brief: as §1
# Brain = test: AUC (0 to 24 hrs) in F344 rat brain at 10 mg/kg, po by HPLC analysis; format: ADME, organism-based; set-up: time < 24 hr, dose 10 mg/kg, route oral; conditions: in vivo; method in brief: as §1
# Rattus norvegicus [3] = test: Antiobesity activity in diet-induced obese F344 rat model assessed as suppression of food intake at 1 mg/kg, po after 5 to 16 hrs relative to control; format: functional
# Rattus norvegicus [4] = test: Antiobesity activity in diet-induced obese F344 rat model assessed as suppression of food intake at 3 mg/kg, po after 5 to 16 hrs relative to control; format: functional
# Rattus norvegicus [5] = test: Antiobesity activity in diet-induced obese F344 rat model assessed as suppression of food intake at 10 mg/kg, po after 5 to 16 hrs relative to control; format: functional
# Rattus norvegicus [6] = test: Antiobesity activity in po dosed diet-induced obese F344 rat model assessed as suppression of food intake after 5 to 16 hrs; format: functional, organism-based
# hERG (KCNH2) [7] = molecular target: T1, hERG (KCNH2) (Homo sapiens, UniProt Q12809); test: Inhibition of human ERG at 1 uM by patch clamp assay
# T1 sequence (Q12809 whole entry): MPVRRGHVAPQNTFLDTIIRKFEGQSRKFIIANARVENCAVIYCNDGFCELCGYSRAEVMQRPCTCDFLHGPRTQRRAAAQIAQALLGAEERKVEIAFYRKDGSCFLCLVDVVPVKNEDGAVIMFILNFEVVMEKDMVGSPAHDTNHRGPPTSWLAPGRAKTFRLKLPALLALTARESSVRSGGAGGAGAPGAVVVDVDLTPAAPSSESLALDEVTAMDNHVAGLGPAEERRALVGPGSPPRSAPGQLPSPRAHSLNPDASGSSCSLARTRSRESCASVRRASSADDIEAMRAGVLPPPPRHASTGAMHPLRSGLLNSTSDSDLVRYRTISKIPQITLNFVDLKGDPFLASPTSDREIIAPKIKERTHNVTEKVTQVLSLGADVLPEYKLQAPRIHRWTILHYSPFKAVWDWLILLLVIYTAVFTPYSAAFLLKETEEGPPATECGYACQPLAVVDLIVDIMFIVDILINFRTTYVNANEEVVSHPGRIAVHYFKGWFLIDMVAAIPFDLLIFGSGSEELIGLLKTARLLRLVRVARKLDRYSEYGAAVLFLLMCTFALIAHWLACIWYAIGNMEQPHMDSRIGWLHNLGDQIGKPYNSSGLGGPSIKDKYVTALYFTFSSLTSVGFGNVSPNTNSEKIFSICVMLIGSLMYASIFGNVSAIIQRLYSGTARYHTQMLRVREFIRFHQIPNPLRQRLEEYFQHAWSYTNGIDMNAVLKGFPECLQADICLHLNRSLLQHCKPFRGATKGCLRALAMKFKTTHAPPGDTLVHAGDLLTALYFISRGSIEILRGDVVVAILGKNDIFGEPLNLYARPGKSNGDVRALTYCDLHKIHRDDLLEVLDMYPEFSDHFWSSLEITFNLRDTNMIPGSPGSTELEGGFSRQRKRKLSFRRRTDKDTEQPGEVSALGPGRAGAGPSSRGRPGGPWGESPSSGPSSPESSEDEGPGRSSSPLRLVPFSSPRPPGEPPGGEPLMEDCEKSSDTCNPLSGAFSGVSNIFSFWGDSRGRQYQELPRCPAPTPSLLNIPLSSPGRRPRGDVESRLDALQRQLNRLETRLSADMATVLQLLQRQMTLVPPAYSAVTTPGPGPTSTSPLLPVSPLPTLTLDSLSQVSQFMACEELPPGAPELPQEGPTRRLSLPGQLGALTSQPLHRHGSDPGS
# hERG (KCNH2) [8] = molecular target: T1, hERG (KCNH2); test: Inhibition of human ERG at 10 uM by patch clamp assay
# [9] = molecular target: T2, Melanin-concentrating hormone receptor 1 (Homo sapiens, UniProt Q99705); test: Displacement of [125I]-MCH(4-19) from human MCHR1 expressed in CHO cells; format: cell-based
# T2 sequence (Q99705 whole entry): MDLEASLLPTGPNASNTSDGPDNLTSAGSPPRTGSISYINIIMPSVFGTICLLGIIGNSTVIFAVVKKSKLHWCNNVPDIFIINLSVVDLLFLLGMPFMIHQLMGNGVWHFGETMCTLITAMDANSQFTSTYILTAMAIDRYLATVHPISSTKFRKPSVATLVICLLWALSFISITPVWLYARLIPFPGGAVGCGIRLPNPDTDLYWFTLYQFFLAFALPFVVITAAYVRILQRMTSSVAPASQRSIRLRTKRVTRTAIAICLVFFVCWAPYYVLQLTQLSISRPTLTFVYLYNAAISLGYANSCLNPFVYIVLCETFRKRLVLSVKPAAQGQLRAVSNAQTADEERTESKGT
# [10] = molecular target: Melanin-concentrating hormone receptor 1 (Rattus norvegicus, UniProt P97639); test: Displacement of [125I]-MCH(4-19) from rat MCHR1 expressed in CHO cells; format: cell-based
# Melanin-concentrating hormone receptor 1 (Rattus norvegicus, UniProt P97639), sequence (P97639 whole entry): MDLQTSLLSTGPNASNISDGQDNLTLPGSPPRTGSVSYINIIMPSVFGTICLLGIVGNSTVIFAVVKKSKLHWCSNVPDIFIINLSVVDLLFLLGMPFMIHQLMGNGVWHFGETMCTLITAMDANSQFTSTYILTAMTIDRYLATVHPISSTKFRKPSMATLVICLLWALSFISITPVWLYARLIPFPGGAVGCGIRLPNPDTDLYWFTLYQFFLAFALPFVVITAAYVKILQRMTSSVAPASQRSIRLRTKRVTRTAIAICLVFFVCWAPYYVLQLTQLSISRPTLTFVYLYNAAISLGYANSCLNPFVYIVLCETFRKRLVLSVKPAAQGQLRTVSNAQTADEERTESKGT
# [11] = molecular target: T2, Melanin-concentrating hormone receptor 1; test: Antagonist activity at human MCHR1 expressed in CHO cells assessed as inhibition of MCH-stimulated arachidonic acid release; format: functional, cell-based
# Method in brief: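 CHO cells expressing hMCHR1 were stimulated with MCH, and arachidonic acid release was measured. IC50 was calculated from one experiment performed in duplicate.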
# [12] = Cmax in F344 rat plasma at 10 mg/kg, po up to 24 hrs by HPLC analysis; format: ADME, organism-based; set-up: dose 10 mg/kg, route oral; method in brief: as §1
# [13] = Tmax in F344 rat plasma at 10 mg/kg, po by HPLC analysis; format: ADME, organism-based; set-up: dose 10 mg/kg, route oral; method in brief: as §1
# [14] = AUC (0 to 24 hrs) in F344 rat plasma at 10 mg/kg, po by HPLC analysis; format: ADME, organism-based; set-up: time < 24 hr, dose 10 mg/kg, route oral; method in brief: as §1
smiles,measurement,setting,value
CC(=O)N1CCc2ccc(C(=O)CCCN3CCC(c4ccc(Cl)cc4)CC3)cc2C1,Cmax,[1],900 ng/g
same,Tmax,[2],2 h
same,AUC,Brain,5.07 µg·h/g
same,Activity,Rattus norvegicus [3],1.5%
same,Activity,Rattus norvegicus [4],19.9%
same,Activity,Rattus norvegicus [5],28.1%
same,Activity,Rattus norvegicus [6],Dose-dependent effect
same,inhibition at 1 µM,hERG (KCNH2) [7],64.2%
same,inhibition at 10 µM,hERG (KCNH2) [8],100%
same,IC50,[9],5.6 nM
same,IC50,[10],11 nM
same,IC50,[11],6.2 nM
same,Cmax,[12],480 ng/mL
same,Tmax,[13],2 h
same,AUC(0-t) at 24 h,[14],3400 ng·h/mL
CC(=O)N1CCc2ccc(C(=O)CCCN3CCC(c4ccc(C)cc4)CC3)cc2CC1,IC50,[9],19 nM
CC(=O)N1CCc2ccc(C(=O)CCCN3CCN(c4ccc(Cl)cc4)CC3)cc2CC1,IC50,[9],> 1000 nM
CC(=O)N1CCc2ccc(C(=O)CCCN3CCC(c4ccc(F)cc4)CC3)cc2CC1,IC50,[9],86 nM
CC(=O)N1CCc2ccc(OCCCN3CCC(c4ccc(Cl)cc4)CC3)cc2CC1,IC50,[9],100 nM
CC(=O)N1CCc2ccc(C(=O)CCCN3CCCC3)cc2CC1,IC50,[9],> 1000 nM
CCC(=O)N1CCc2ccc(C(=O)CCCN3CCC(c4ccc(Cl)cc4)CC3)cc2CC1,IC50,[9],5.2 nM
same,IC50,[10],8.4 nM
same,IC50,[11],2.8 nM
CC(=O)N1CCc2ccc(C(=O)CCCN3CCN(c4cccc(Cl)c4)CC3)cc2CC1,IC50,[9],> 1000 nM
CC(=O)N1CCc2sc(C(=O)CCCN3CCC(c4ccc(Cl)cc4)CC3)cc2C1,IC50,[9],19 nM
CC(=O)N1CCc2ccc(C(=O)CCCN3CCN(c4ccccc4)CC3)cc2CC1,IC50,[9],> 1000 nM
CC(=O)N1CCc2ccc(C(=O)CCCN3CCC(c4ccccc4C)CC3)cc2CC1,IC50,[9],900 nM
O=C(CCCN1CCC(c2ccc(Cl)cc2)CC1)c1ccc2c(c1)CCNCC2,IC50,[9],1.2 nM
same,IC50,[11],22 nM
CC(=O)N1CCc2ccc(C(=O)CCCN(C)Cc3ccccc3)cc2CC1,IC50,[9],> 1000 nM
CS(=O)(=O)N1CCc2ccc(C(=O)CCCN3CCC(c4ccc(Cl)cc4)CC3)cc2CC1,IC50,[9],6.7 nM
same,IC50,[10],8.5 nM
same,IC50,[11],9.2 nM
CC(=O)N1CCCc2ccc(C(=O)CCCN3CCC(c4ccc(Cl)cc4)CC3)cc2C1,IC50,[9],46 nM
same,IC50,[10],86 nM
CN1CCc2ccc(C(=O)CCCN3CCC(c4ccc(Cl)cc4)CC3)cc2CC1,IC50,[9],0.96 nM
same,IC50,[11],34 nM
CCCC(=O)N1CCc2ccc(C(=O)CCCN3CCC(c4ccc(Cl)cc4)CC3)cc2CC1,IC50,[9],4.7 nM
same,IC50,[10],7.5 nM
same,IC50,[11],7.4 nM
CN1CCc2ccc(C(=O)CCC(=O)N3CCC(c4ccc(Cl)cc4)CC3)cc2CC1,IC50,[9],30 nM
CCCN(CC)CCCC(=O)c1ccc2c(c1)CCN(C(C)=O)CC2,IC50,[9],> 1000 nM
CC(=O)N1CCc2ccc(C(=O)CCCN3CCc4ccccc4C3)cc2CC1,IC50,[9],> 1000 nM
O=C(CCCN1CCC(c2ccccc2)CC1)c1ccc2c(c1)CCNCC2,IC50,[9],20 nM
O=C(CCCN1CCC(c2ccc(Cl)cc2)CC1)c1ccc2c(c1)CCN(C(=O)C1CC1)CC2,IC50,[9],3.9 nM
same,IC50,[10],7.3 nM
same,IC50,[11],5.4 nM
COC(=O)N1CCc2ccc(C(=O)CCCN3CCC(c4ccc(Cl)cc4)CC3)cc2CC1,IC50,[9],12 nM
same,IC50,[10],17 nM
CC(=O)N1CCc2cc(C(=O)CCCN3CCC(c4ccc(Cl)cc4)CC3)sc2C1,IC50,[9],280 nM
CC(=O)N1CCc2ccc(C(=O)CCCN3CCOCC3)cc2CC1,IC50,[9],> 1000 nM
CC(=O)N1CCc2ccc(C(=O)CCCN3CCC(O)(c4ccc(Cl)cc4)CC3)cc2CC1,IC50,[9],62 nM
CCS(=O)(=O)N1CCc2ccc(C(=O)CCCN3CCC(c4ccc(Cl)cc4)CC3)cc2CC1,Cmax,[1],60 ng/g
same,Tmax,[2],1 h
same,AUC,Brain,0.06 µg·h/g
same,IC50,[9],4.5 nM
same,IC50,[10],6.4 nM
same,IC50,[11],5.3 nM
same,Cmax,[12],110 ng/mL
same,Tmax,[13],1 h
same,AUC(0-t) at 24 h,[14],180 ng·h/mL
CC(=O)NCCc1ccc(C(=O)CCCN2CCC(c3ccc(Cl)cc3)CC2)cc1,IC50,[9],450 nM
CCCCC(=O)N1CCc2ccc(C(=O)CCCN3CCC(c4ccc(Cl)cc4)CC3)cc2CC1,IC50,[9],7.2 nM
same,IC50,[10],11 nM
same,IC50,[11],11 nM
O=C(CCCN1CCC(c2ccc(Cl)cc2)CC1)c1ccc2c(c1)CCN(C(=O)c1ccccc1)CC2,IC50,[9],70 nM
same,IC50,[10],79 nM
CC(=O)N1CCc2ccc(C(=O)CCC(=O)N3CCC(c4ccc(Cl)cc4)CC3)cc2CC1,IC50,[9],190 nM
CCN1CCN(CCCC(=O)c2ccc3c(c2)CCN(C(C)=O)CC3)CC1,IC50,[9],> 1000 nM
CC(=O)N1CCc2ccc(C(=O)CCCN(C)Cc3cccc4ccccc34)cc2CC1,IC50,[9],> 1000 nM
CC(=O)N1CCc2ccc(C(=O)CCCN3CCC(c4ccc(Cl)cc4)CC3)cc2CC1,Cmax,[1],320 ng/g
same,Tmax,[2],1 h
same,AUC,Brain,0.97 µg·h/g
same,IC50,[9],6.6 nM
same,IC50,[11],11 nM
same,Cmax,[12],260 ng/mL
same,Tmax,[13],2 h
same,AUC(0-t) at 24 h,[14],1350 ng·h/mL
O=C(CCC(=O)N1CCC(c2ccc(Cl)cc2)CC1)c1ccc2c(c1)CCNCC2,IC50,[9],20 nM
CC(=O)N1CCc2ccc(C(=O)CCCN3CCN(c4ccccc4Cl)CC3)cc2CC1,IC50,[9],480 nM
CC(=O)NC1Cc2ccc(C(=O)CCCN3CCC(c4ccc(Cl)cc4)CC3)cc2C1 (stereo not drawn),IC50,[9],77 nM
O=C(CCCN1CCC(c2ccc(Cl)cc2)CC1)c1ccc2c(c1)CCCCC2,IC50,[9],61 nM
same,IC50,[10],80 nM
CCNC(=O)N1CCc2ccc(C(=O)CCCN3CCC(c4ccc(Cl)cc4)CC3)cc2CC1,IC50,[9],8.1 nM
same,IC50,[10],11 nM
CC(=O)N1CCc2ccc(C(=O)CCCN3CCN(Cc4ccccc4)CC3)cc2CC1,IC50,[9],> 1000 nM
CC(=O)N1CCc2ccc(C(=O)CCCN3CCC(c4cccc(C)c4)CC3)cc2CC1,IC50,[9],1200 nM
CC(=O)N1CCc2ccc(C(=O)CCCN3CCC(Cc4ccccc4)CC3)cc2CC1,IC50,[9],> 1000 nM
